According to ChEMBL document CHEMBL4513216, “Probing the Open Global Health Chemical Diversity Library for Multistage-Active Starting Points for Next-Generation Antimalarials” (ACS Infect Dis, 2020):

Assay: Toxicity liver stage against HepG2, at 10uM
Format: cell-based
Design: test concentration 10 uM, cell line HepG2-A16-CD81EGFP
Details: human, HepG2-A16-CD81EGFP cells; read-out: INHIBITION
Method in brief: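 Uninfected HepG2-A16-CD81EGFP cells, 3 × 10^3 per well, 1536-well, plated on prespotted compound at 10 μM final, parasite-free screening media added to match infected plates; puromycin 10 μM positive, DMSO 0.5% negative; run in parallel with 48 h PbLuc assay at 37 °C, 5% CO2; viability by CellTiter-Glo luminescence, normalized to controls.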

Row | Compound | cytotoxicity at 10 µM [%]
1 | CC(C)c1nc(C2CCCN2c2cnc3ccccc3n2)no1 (configuration not stated) | -3.13
2 | Cc1csc2ncc(-c3ccnc(N4CCC[C@@H]4CO)n3)c(=O)n12 | -11.3
3 | CCCn1ncnc1C(C)NC(=O)C1CCN(C(=O)C2CC2)CC1 (configuration not stated) | -147
4 | COc1ccccc1[C@@H]1CN(Cc2ccncc2)C[C@H]1C(=O)O | -4.23
5 | COc1cc2c(cc1CN1CCC3(CCCN(C)C3=O)C1)OCCO2 (configuration not stated) | 6.33
6 | CC(C)(CN1CCC2(CCNCC2)CC1)N1CCOCC1 | -148
7 | Cc1nn(CCN2CCSCC2)cc1CNCC1CC1 | -7.03
8 | CC(=O)N1CCN(C(=O)c2snnc2C)[C@H]2CS(=O)(=O)C[C@H]21 | -0.145
9 | Cc1cccc(CN2C(=O)OCC2CO)c1F (configuration not stated) | -2.13
10 | Cc1c(C(=O)N2CCC(O)(CN(C)C)C2)c2cc(O)ccc2n1C (configuration not stated) | -120
11 | O=C(NCCC1COc2ccccc2O1)c1ccc(-c2cc[nH]n2)nc1 (configuration not stated) | -6.84
12 | O=C(NCc1csc(-c2cccs2)n1)C1NCCc2[nH]cnc21 (configuration not stated) | -0.798
13 | Cc1cnc(N2CCCC3(CCOCC3)C2)nc1 | -116
14 | CC(C)C[C@H]1CN(c2nc3c(cc2C(N)=O)CCC3)CC[C@@]1(C)O | -4.51
15 | O=C(CC1COCCN1)N1CCCN(C2Cc3ccccc3C2)CC1 (configuration not stated) | -139
16 | O=C(c1scc2c1OCCO2)N1CCOC(Cc2cccc(F)c2)C1 (configuration not stated) | 4.78
17 | CCn1c(Cn2cncn2)nnc1C1CCN(Cc2ccncc2)CC1 | 12.3
18 | Cc1cc(F)ccc1OC1(C(=O)O)CCN(Cc2ccncc2)CC1 | -8.31
19 | Cc1ccc([C@@H]2CN(S(=O)(=O)C(C)C)C[C@H]2N(C)C)cc1 | -0.368

Row | Compound | cytotoxicity at 10 µM [%]
20 | NC(=O)CSc1nccc(-c2ccc3c(c2)OCO3)n1 | -7.38
21 | O=C(NCC1CCOC1)c1csc(-c2ccc(F)cc2)n1 (configuration not stated) | -3.06
22 | Cc1nc(C)c(CN2CCC(N(C)Cc3nnc(C4CC4)o3)C2)s1 (configuration not stated) | -4.18
23 | Cc1nc(C(C)C)sc1C(=O)NCCn1nc2ccccn2c1=O | -12
24 | NC(=O)C1CN(C(=O)Nc2ccc(SC(F)(F)F)cc2)CCO1 (configuration not stated) | -12.9
25 | COc1c(C2CCCN2Cc2nc(-c3ccco3)no2)c(C)nn1C (configuration not stated) | -10.2
26 | COc1ccnc(N2CCN(C(=O)c3ccn(C)c(=O)c3)CC2)n1 | -13.7
27 | COc1c(CNCc2cccc(Cn3cncn3)c2)c(C)nn1C | -11.2
28 | Cc1nn(CC(C)C)c(N(C)C)c1CNCc1ccccc1CO | -15.2
29 | Cc1nn(C)c(N(C)C)c1CNCCS(C)(=O)=O | -17.4
30 | CC(C)Oc1ccc(C(=O)N2CCCCC2Cn2cccn2)cn1 (configuration not stated) | -14.9
31 | CCc1nc(CN2CCCC(NCc3nc4ccccc4o3)C2)no1 (configuration not stated) | -3.81
32 | CS(=O)(=O)c1ccc(CNC(=O)Nc2cn[nH]c2)cc1 | -1.88
33 | CN(Cc1ccc(F)cc1)C(=O)NCc1nnc2n1CCC2 | -17.8
34 | COc1ccc(-c2cnc(CN3CCCC3Cn3cccn3)o2)cc1 (configuration not stated) | -5.71
35 | CC(C)c1noc(CCC(=O)NCC2CCC(C(N)=O)CC2)n1 (configuration not stated) | -31.6
36 | CCS(=O)(=O)c1ccccc1C(=O)N1CCCC(n2cccn2)C1 (configuration not stated) | -29.9
37 | CCc1nc(C2CCCN2C(=O)c2ccc3c(c2)[nH]c(=O)n3C)no1 (configuration not stated) | 1.04
38 | Cc1cc(C)n(CC2CN(c3ncnc4[nH]ccc34)CCO2)n1 (configuration not stated) | -6.88

Row | Compound | cytotoxicity at 10 µM [%]
39 | CCCc1nc(CN2CCc3c(ncn3C3CC3)C2)cs1 | -0.0225
40 | CCCc1nc(C)c(C(=O)NCCN2CCCCC2)s1 | -0.906
41 | Cc1noc(C2CCCN(C(=O)c3ccc(F)cc3F)C2)n1 (configuration not stated) | 2.01
42 | O=C(c1ccccn1)N1CCC(Nc2cccnn2)CC1 | -0.121
43 | Cc1cnn(CC2CCCCN2Cc2cc(C)on2)c1 (configuration not stated) | -5.36
44 | Cc1nn2cccnc2c1C(=O)N1CCCC(n2ccnc2)C1 (configuration not stated) | -4.62
45 | CCNc1cc2c(nn1)CCN(C(=O)c1ccc(CNC(C)=O)o1)C2 | -10.8
46 | CC(Cn1cccn1)NC(=O)NCc1cccnc1OC1CCCC1 (configuration not stated) | 4.86
47 | Cc1nc(C)n(CC2CCCCN2CCC(=O)Nc2cc(C)on2)n1 (configuration not stated) | -2.86
48 | COc1ccc(CN(C)CC2CCCN2c2cccnn2)cc1F (configuration not stated) | 4.48
49 | CNC(=O)[C@@H](c1ccccc1OC)N1CCC[C@H]1C(=O)NC(C)(C)C | -6.67
50 | c1cc(CNCC2Cn3nncc3CO2)co1 (configuration not stated) | 7.8
51 | CCS(=O)(=O)N1CCCC2(CCCN2Cc2cccc(F)c2)C1 (configuration not stated) | -141
52 | Cc1cnc(N2C[C@H]3CCN(CC4CC4)C[C@H]3C2)nc1 | 6.34
53 | O=C(N1CCOCC1)[C@@]12CCO[C@@H]1CCN(CCN1CCCCC1)C2 | -3.78
54 | Cc1ccc(S(=O)(=O)NC(C)(C)CN)c(F)c1 | -8.73
55 | O=C(c1ccccc1)N1CCC2(CCCN2c2ncccn2)CC1 | -127
56 | CN(C)S(=O)(=O)N1C[C@@H]2C[C@H](C(=O)Nc3ccccc3)[C@H](C1)O2 | 5.86
57 | O=C(Nc1ccc(F)cc1)N1C[C@@H]2CC[C@H]1CN(Cc1cccnc1)C2 | -13.4
